Experimental data reported in ChEMBL document CHEMBL5260840 (J Med Chem, 2019).
The source made the active and inactive calls. The calls are words filed in the database; no cut-off is given here.

Assays:
[1] = target: T1, von Hippel-Lindau disease tumor suppressor/Bromodomain-containing protein 7 (Homo sapiens) (UniProt Q9NPI1+P40337); assay: PROTAC activity at VHL/BRD7 in human Ri-1 cells assessed as BRD7 protein degradation in the presence of MLN4924 by Western blot analysis; assay type: cell-based
[2] = Kinetic aqueous solubility of the compound by laser nephelometry; assay type: physicochemical; conditions: read-out: Kinetic_solubility
Outline: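 Laser nephelometry. DMSO stocks serially diluted from 10 mM to 0.5 mM, then mixed into water to give final 250–12 µM with 2.5% final DMSO. Triplicate aliquots read immediately.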

[3] = Stability in human liver microsomes at 0.5 uM measured upto 30 mins in the presence of NADPH; assay type: ADME, Microsome; conditions: 0.5 h
[4] = target: T2, von Hippel-Lindau disease tumor suppressor/Bromodomain-containing protein 9 (Homo sapiens) (UniProt Q9H8M2+P40337); assay: PROTAC activity at VHL/BRD9 in human Ri-1 cells assessed as BRD9 protein degradation at 100 nM incubated for 4 hrs by MS proteomics analysis; assay type: cell-based
Outline: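 RI-1 cells treated in triplicate with compound (100 nM) or DMSO for 4 h; whole-cell proteome quantified by MS (6273 proteins), fold change versus control with t-test P-values.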

[5] = tested on: EOL1; assay: Antiproliferative activity against human EOL1 cells assessed as inhibition of cell growth incubated for 7 days by CellTiterGlo assay; assay type: functional, cell-based; conditions: EOL1, 168 h
[6] = target: T2, von Hippel-Lindau disease tumor suppressor/Bromodomain-containing protein 9 (Homo sapiens); assay: PROTAC activity at VHL/BRD9 in human Ri-1 cells assessed as BRD9 protein degradation at 100 nM pre-incubated for 30 mins with VH298 followed by compound addition and measured after 4 hrs by Western blot analysis; assay type: cell-based
[7] = target: T1, von Hippel-Lindau disease tumor suppressor/Bromodomain-containing protein 7 (Homo sapiens); assay: PROTAC activity at VHL/HiBiT-tagged BRD7 expressed in HEK293 assessed as BRD7 ubiquitination at 1 uM measured upto 60 mins by NanoBRET assay; assay type: cell-based
[8] = target: T1, von Hippel-Lindau disease tumor suppressor/Bromodomain-containing protein 7 (Homo sapiens); assay: PROTAC activity at VHL/BRD7 in human Ri-1 cells assessed as remaining BRD7 protein level at 10 nM incubated for 24 hrs by Western blot analysis relative to control; assay type: cell-based
[9] = target: T1, von Hippel-Lindau disease tumor suppressor/Bromodomain-containing protein 7 (Homo sapiens); assay: PROTAC activity at VHL/BRD7 in human Ri-1 cells assessed as remaining BRD7 protein level at 100 nM incubated for 1 hrs by Western blot analysis relative to control; assay type: cell-based
Outline: (§1)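 Ri-1 cells exposed to compound for the stated time before harvest; BRD9, BRD7 and β-actin measured by Western blot, band intensities quantified and set against DMSO-treated control.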

[10] = target: T1, von Hippel-Lindau disease tumor suppressor/Bromodomain-containing protein 7 (Homo sapiens); assay: PROTAC activity at VHL/BRD7 in human Ri-1 cells assessed as remaining BRD7 protein level at 10 nM incubated for 1 hrs by Western blot analysis relative to control; assay type: cell-based
[11] = target: T1, von Hippel-Lindau disease tumor suppressor/Bromodomain-containing protein 7 (Homo sapiens); assay: PROTAC activity at VHL/BRD7 in human Ri-1 cells assessed as remaining BRD7 protein level at 100 nM incubated for 30 mins by Western blot analysis relative to control; assay type: cell-based; outline: as §1
[12] = target: T2, von Hippel-Lindau disease tumor suppressor/Bromodomain-containing protein 9 (Homo sapiens); assay: PROTAC activity at VHL/BRD9 in human Ri-1 cells assessed as remaining BRD9 protein level at 100 nM incubated for 48 hrs by Western blot analysis relative to control; assay type: cell-based; outline: as §1
[13] = target: T2, von Hippel-Lindau disease tumor suppressor/Bromodomain-containing protein 9 (Homo sapiens); assay: PROTAC activity at VHL/BRD9 in human Ri-1 cells assessed as remaining BRD9 protein level at 10 nM incubated for 48 hrs by Western blot analysis relative to control; assay type: cell-based; outline: as §1
[14] = target: T2, von Hippel-Lindau disease tumor suppressor/Bromodomain-containing protein 9 (Homo sapiens); assay: PROTAC activity at VHL/BRD9 in human Ri-1 cells assessed as remaining BRD9 protein level at 100 nM incubated for 24 hrs by Western blot analysis relative to control; assay type: cell-based; outline: as §1
[15] = target: T2, von Hippel-Lindau disease tumor suppressor/Bromodomain-containing protein 9 (Homo sapiens); assay: PROTAC activity at VHL/BRD9 in human Ri-1 cells assessed as remaining BRD9 protein level at 10 nM incubated for 4 hrs by Western blot analysis relative to control; assay type: cell-based; outline: as §1
[16] = target: T2, von Hippel-Lindau disease tumor suppressor/Bromodomain-containing protein 9 (Homo sapiens); assay: PROTAC activity at VHL/BRD9 in human Ri-1 cells assessed as remaining BRD9 protein level at 1 uM incubated for 2 hrs by Western blot analysis relative to control; assay type: cell-based; outline: as §1
[17] = target: T1, von Hippel-Lindau disease tumor suppressor/Bromodomain-containing protein 7 (Homo sapiens); assay: PROTAC activity at VHL/BRD7 in human Ri-1 cells assessed as remaining BRD7 protein level at 1 uM incubated for 2 hrs by Western blot analysis relative to control; assay type: cell-based
[18] = target: T2, von Hippel-Lindau disease tumor suppressor/Bromodomain-containing protein 9 (Homo sapiens); assay: PROTAC activity at VHL/BRD9 in human Ri-1 cells assessed as remaining BRD9 protein level at 1 uM incubated for 8 hrs by Western blot analysis relative to control; assay type: cell-based; outline: as §1
[19] = target: T1, von Hippel-Lindau disease tumor suppressor/Bromodomain-containing protein 7 (Homo sapiens); assay: PROTAC activity at VHL/BRD7 in human Ri-1 cells assessed as remaining BRD7 protein level at 1 uM incubated for 8 hrs by Western blot analysis relative to control; assay type: cell-based
[20] = target: T2, von Hippel-Lindau disease tumor suppressor/Bromodomain-containing protein 9 (Homo sapiens); assay: PROTAC activity at VHL/BRD9 in human Ri-1 cells assessed as remaining BRD9 protein level at 100 nM incubated for 8 hrs by Western blot analysis relative to control; assay type: cell-based; outline: as §1
[21] = target: T2, von Hippel-Lindau disease tumor suppressor/Bromodomain-containing protein 9 (Homo sapiens); assay: PROTAC activity at VHL/BRD9 in human Ri-1 cells assessed as remaining BRD9 protein level at 10 nM incubated for 8 hrs by Western blot analysis relative to control; assay type: cell-based; outline: as §1
[22] = target: T2, von Hippel-Lindau disease tumor suppressor/Bromodomain-containing protein 9 (Homo sapiens); assay: PROTAC activity at VHL/BRD9 in human Ri-1 cells assessed as remaining BRD9 protein level at 1 nM incubated for 8 hrs by Western blot analysis relative to control; assay type: cell-based; outline: as §1
[23] = target: T2, von Hippel-Lindau disease tumor suppressor/Bromodomain-containing protein 9 (Homo sapiens); assay: PROTAC activity at VHL/BRD9 in human Ri-1 cells assessed as remaining BRD9 protein level at 0.1 nM incubated for 8 hrs by Western blot analysis relative to control; assay type: cell-based; outline: as §1
[24] = target: T2, von Hippel-Lindau disease tumor suppressor/Bromodomain-containing protein 9 (Homo sapiens); assay: PROTAC activity at VHL/BRD9 in human Ri-1 cells assessed as remaining BRD9 protein level at 10000 nM incubated for 2 hrs by Western blot analysis relative to control; assay type: cell-based; outline: as §1
[25] = target: T2, von Hippel-Lindau disease tumor suppressor/Bromodomain-containing protein 9 (Homo sapiens); assay: PROTAC activity at VHL/BRD9 in human Ri-1 cells assessed as remaining BRD9 protein level at 10 nM incubated for 2 hrs by Western blot analysis relative to control; assay type: cell-based; outline: as §1
[26] = target: T2, von Hippel-Lindau disease tumor suppressor/Bromodomain-containing protein 9 (Homo sapiens); assay: PROTAC activity at VHL/BRD9 in human Ri-1 cells assessed as remaining BRD9 protein level at 1 nM incubated for 2 hrs by Western blot analysis relative to control; assay type: cell-based; outline: as §1
[27] = target: T1, von Hippel-Lindau disease tumor suppressor/Bromodomain-containing protein 7 (Homo sapiens); assay: PROTAC activity at VHL/BRD7 in human Ri-1 cells assessed as remaining BRD7 protein level at 100 nM incubated for 8 hrs by Western blot analysis relative to control; assay type: cell-based; outline: as §1
[28] = target: T1, von Hippel-Lindau disease tumor suppressor/Bromodomain-containing protein 7 (Homo sapiens); assay: PROTAC activity at VHL/BRD7 in human Ri-1 cells assessed as remaining BRD7 protein level at 10000 nM incubated for 2 hrs by Western blot analysis relative to control; assay type: cell-based; outline: as §1
[29] = target: T1, von Hippel-Lindau disease tumor suppressor/Bromodomain-containing protein 7 (Homo sapiens); assay: PROTAC activity at VHL/BRD7 in human Ri-1 cells assessed as remaining BRD7 protein level at 10 nM incubated for 48 hrs by Western blot analysis relative to control; assay type: cell-based; outline: as §1
[30] = target: T2, von Hippel-Lindau disease tumor suppressor/Bromodomain-containing protein 9 (Homo sapiens); assay: PROTAC activity at VHL/BRD9 in human Ri-1 cells assessed as maximal degradation by Western blot analysis relative to control; assay type: cell-based; outline: as §1
[31] = target: Von Hippel-Lindau disease tumor suppressor/Elongin B/Elongin C (Homo sapiens) (UniProt P40337+Q15370+Q15369); assay: Co-operative binding affinity to 6His-tagged human VHL/ElonginC/ElonginB expressed in Escherichia coli BL21 (DE3) cells assessed as maximal intensity in the presence of BRD9-BD as complex with compound incubated for 1 hrs by AlphaLISA proximity assay
Von Hippel-Lindau disease tumor suppressor/Elongin B/Elongin C (Homo sapiens), sequence (P40337 whole entry, looked up): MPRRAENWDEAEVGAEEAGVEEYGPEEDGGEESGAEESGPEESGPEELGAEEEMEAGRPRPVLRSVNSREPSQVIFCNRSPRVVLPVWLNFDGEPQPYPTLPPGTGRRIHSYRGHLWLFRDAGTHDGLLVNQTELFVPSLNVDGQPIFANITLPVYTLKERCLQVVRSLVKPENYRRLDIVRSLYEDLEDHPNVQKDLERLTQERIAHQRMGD
Von Hippel-Lindau disease tumor suppressor/Elongin B/Elongin C (Homo sapiens), sequence (Q15369 whole entry, looked up): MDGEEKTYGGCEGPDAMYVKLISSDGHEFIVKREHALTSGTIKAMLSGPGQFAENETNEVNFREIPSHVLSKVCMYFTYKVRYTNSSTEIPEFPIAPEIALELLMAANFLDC
Von Hippel-Lindau disease tumor suppressor/Elongin B/Elongin C (Homo sapiens), sequence (Q15370 whole entry, looked up): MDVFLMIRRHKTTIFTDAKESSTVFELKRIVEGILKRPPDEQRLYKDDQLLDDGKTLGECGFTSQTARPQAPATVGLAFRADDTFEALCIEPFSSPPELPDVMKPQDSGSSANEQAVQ

T1 sequence (P40337 whole entry, looked up): as the sequence (P40337 whole entry, looked up) above
T1 sequence (Q9NPI1 whole entry, looked up): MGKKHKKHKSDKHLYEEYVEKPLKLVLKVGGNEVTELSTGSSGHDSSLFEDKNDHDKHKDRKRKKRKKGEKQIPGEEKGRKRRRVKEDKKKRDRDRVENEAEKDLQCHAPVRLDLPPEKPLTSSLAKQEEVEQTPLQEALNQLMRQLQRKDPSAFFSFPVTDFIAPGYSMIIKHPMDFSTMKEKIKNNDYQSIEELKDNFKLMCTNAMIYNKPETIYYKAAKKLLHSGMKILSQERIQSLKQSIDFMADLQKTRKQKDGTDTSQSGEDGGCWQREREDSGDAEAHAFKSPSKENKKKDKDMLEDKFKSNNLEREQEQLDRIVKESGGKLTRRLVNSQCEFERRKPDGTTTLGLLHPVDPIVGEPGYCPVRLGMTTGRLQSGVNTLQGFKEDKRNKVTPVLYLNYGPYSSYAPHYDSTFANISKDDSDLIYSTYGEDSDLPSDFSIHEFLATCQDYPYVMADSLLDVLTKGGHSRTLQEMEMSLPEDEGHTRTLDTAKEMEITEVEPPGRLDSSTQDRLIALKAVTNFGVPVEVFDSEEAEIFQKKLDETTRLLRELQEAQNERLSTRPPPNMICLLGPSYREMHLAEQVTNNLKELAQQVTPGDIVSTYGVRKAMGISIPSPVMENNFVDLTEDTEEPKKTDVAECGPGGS
T2 sequence (P40337 whole entry, looked up): as the sequence (P40337 whole entry, looked up) above
T2 sequence (Q9H8M2 whole entry, looked up): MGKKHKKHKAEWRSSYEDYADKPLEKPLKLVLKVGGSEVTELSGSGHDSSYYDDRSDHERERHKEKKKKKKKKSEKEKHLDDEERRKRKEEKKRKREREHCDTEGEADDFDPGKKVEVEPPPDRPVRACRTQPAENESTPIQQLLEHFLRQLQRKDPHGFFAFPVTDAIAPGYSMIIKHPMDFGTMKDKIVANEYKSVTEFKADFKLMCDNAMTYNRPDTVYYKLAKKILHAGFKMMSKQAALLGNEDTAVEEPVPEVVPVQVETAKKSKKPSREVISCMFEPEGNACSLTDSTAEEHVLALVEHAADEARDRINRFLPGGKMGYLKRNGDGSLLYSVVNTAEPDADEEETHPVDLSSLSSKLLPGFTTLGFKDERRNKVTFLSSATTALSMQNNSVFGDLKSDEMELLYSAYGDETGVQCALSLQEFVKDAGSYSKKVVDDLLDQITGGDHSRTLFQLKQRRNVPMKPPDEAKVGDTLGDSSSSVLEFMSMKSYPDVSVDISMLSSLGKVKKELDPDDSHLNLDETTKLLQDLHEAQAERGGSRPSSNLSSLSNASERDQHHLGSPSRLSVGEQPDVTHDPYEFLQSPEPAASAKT

Activity [1]: inactive
solubility kinetic [2]: ≤ 100 µM
Stability [3]: Stable
Activity [4]: Active
Activity [6]: inactive
Activity [7]: Active
Activity [8]: 38%
Activity [9]: 31%
Activity [10]: 70%
Activity [11]: 40%
Activity [12]: 2%
Activity [13]: 2%
Activity [14]: 2%
Activity [15]: 31%
Activity [16]: 52%
Activity [17]: 10%
Activity [18]: 16%
Activity [19]: 5%
Activity [20]: 2%
Activity [21]: 14%
Activity [22]: 62%
Activity [23]: 80%
Activity [24]: 89%
Activity [25]: 35%
Activity [26]: 98%
Activity [27]: 5%
Activity [28]: 75%
Activity [29]: 12%
Emax [30]: > 90%
Activity [31]: 1.47 10^6No_unit
Compound: COc1cc(-c2cn(C)c(=O)c3cnccc23)cc(OC)c1CN1CCN(CCCCCOc2cc(-c3scnc3C)ccc2CNC(=O)[C@@H]2C[C@@H](O)CN2C(=O)[C@@H](NC(=O)C2(F)CC2)C(C)(C)C)CC1
IC50 [5]: 3.39 nM
